Data published in ChEMBL document CHEMBL1134599, “Design and synthesis of [(2,3-dichlorophenyl)piperazin-1-yl]alkylfluorenylcarboxamides as novel ligands selective for the dopamine D3 receptor subtype” (J Med Chem, 2001).
pKi: −log10 of the molar value.

What was measured:
[1] = target: D(2) dopamine receptor (Homo sapiens, UniProt P14416); experiment: Binding affinity at human dopamine receptor D2
Outline: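 Membranes from CHO cells expressing cloned D2 receptor (labelled primate in methods). Compounds tested at 0.1 nM–10 µM in duplicate with 0.1 nM [3H]YM-09151-2 and 40 µg membrane protein. Buffer was 50 mM Tris pH 7.4 with 120 mM NaCl, bacitracin and aprotinin. Incubated 2 h at room temperature, then filtered on PEI-treated GF/C. Nonspecific binding defined with 10 µM spiperone. IC50 converted to Ki by Cheng-Prusoff. 2–3 independent experiments.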

[2] = target: T1, D(4) dopamine receptor (Homo sapiens, UniProt P21917); experiment: Binding affinity at human dopamine receptor D4
T1 sequence (P21917 whole entry): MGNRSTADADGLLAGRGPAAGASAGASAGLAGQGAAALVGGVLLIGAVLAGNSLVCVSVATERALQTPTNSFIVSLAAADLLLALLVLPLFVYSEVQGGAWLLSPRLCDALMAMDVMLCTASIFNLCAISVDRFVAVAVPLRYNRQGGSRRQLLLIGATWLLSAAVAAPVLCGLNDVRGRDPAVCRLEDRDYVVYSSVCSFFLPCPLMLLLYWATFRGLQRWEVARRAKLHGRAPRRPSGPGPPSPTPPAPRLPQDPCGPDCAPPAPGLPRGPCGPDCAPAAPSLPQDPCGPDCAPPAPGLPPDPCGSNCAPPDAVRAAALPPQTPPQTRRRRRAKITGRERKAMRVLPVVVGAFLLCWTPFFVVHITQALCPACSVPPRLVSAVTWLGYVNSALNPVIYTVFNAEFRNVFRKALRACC
Outline: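 Membranes from CHO cells expressing cloned human D4 receptor, prepared in HEPES buffer with protease inhibitors. Compounds tested at 0.1 nM–10 µM in duplicate with 0.1 nM [3H]YM-09151-2 and 40 µg protein, in 50 mM Tris pH 7.4 with 120 mM NaCl. Incubated 2 h at room temperature, then filtered and counted by scintillation. Nonspecific binding defined with 10 µM spiperone. Ki from IC50 by Cheng-Prusoff. 2–3 independent experiments.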

[3] = target: D(3) dopamine receptor (Homo sapiens, UniProt P35462); experiment: Binding affinity at dopamine receptor D3
D(3) dopamine receptor, sequence (P35462 whole entry): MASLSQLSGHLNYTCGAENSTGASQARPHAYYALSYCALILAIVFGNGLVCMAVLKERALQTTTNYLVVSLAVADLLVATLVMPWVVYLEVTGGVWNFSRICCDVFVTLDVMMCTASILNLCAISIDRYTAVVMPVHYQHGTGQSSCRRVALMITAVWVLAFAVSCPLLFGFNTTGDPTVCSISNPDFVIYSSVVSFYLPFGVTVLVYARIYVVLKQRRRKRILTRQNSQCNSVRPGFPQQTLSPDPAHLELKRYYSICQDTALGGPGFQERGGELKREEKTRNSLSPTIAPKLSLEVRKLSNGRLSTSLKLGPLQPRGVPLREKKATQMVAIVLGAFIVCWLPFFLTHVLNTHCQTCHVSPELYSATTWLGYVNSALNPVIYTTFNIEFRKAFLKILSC

[4] = Binding affinity at human dopamine receptor D2

D(2) dopamine receptor, sequence (P14416 whole entry): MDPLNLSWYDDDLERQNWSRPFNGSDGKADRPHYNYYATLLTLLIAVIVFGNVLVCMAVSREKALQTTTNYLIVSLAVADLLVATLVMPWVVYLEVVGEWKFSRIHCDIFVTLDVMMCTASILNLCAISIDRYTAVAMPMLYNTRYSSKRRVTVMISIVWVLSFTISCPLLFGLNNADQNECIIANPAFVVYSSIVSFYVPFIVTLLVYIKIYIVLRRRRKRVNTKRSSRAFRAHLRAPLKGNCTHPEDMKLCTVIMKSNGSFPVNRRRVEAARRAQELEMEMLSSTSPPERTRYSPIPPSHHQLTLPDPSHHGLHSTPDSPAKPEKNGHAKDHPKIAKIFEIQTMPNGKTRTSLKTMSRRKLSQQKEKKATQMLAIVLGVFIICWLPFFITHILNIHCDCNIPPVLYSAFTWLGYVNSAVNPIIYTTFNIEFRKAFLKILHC

Row | pKi [1] | pKi [2] | pKi [3] | pKi [4] | SMILES
1 | – | – | 5.21 | – | CCN(CC)CCOCCOC1(c2ccccc2)CCCC1
2 | 6.08 | 6.17 | 5.84 | – | O=C(NCCCN1CCN(c2ccccc2)CC1)c1ccc2c(c1)Cc1ccccc1-2
3 | – | – | < 5.30 | – | C[C@@H]1CN(CCCN(c2ccccc2)c2ccccc2)C[C@H](C)N1CCCc1ccccc1
4 | 6.74 | < 5.40 | 5.40 | – | OC1CCc2c(c3ccccc3n2CCCN2CCN(c3ccccc3)CC2)C1 (stereo not given)
5 | – | – | < 5.10 | – | C[C@@H]1CN(CCCn2c3ccccc3c3ccccc32)C[C@H](C)N1C
6 | 6.33 | 6.10 | 6.37 | – | O=C(NCCCN1CCN(c2ccccc2)CC1)c1cccc2c1Cc1ccccc1-2
7 | 5.95 | < 5.40 | 5.60 | – | Fc1ccc(C(OCCOC2CC3CCC(C2)N3)c2ccc(F)cc2)cc1 (stereo not given)
8 | – | – | < 5.40 | – | Clc1ccccc1N1CCN(CCCn2c3ccccc3c3ccccc32)CC1
9 | – | – | < 5.40 | – | C[C@@H]1CN(CCCn2c3ccccc3c3ccccc32)C[C@H](C)N1CCCc1ccccc1
10 | 7.05 | 5.73 | 8.85 | – | O=C(NCCCCN1CCN(c2cccc(Cl)c2Cl)CC1)c1cccc2c1-c1ccccc1C2=O
11 | 6.22 | 5.66 | 6.47 | – | O=C(NCCCN1CCN(c2ccccc2)CC1)C1c2ccccc2-c2ccccc21
12 | 8.00 | 6.41 | 7.72 | – | O=C(NCCCCN1CCN(c2cccc(Cl)c2Cl)CC1)C1c2ccccc2-c2ccccc21
13 | 6.29 | 5.40 | 7.44 | – | O=C(NCCCN1CCN(c2cccc(Cl)c2Cl)CC1)c1cccc2c1-c1ccccc1C2=O
14 | – | – | < 5.10 | – | C[C@@H]1CN(CCCn2c3ccc(Br)cc3c3cc(Br)cc(Br)c32)C[C@@H](C)N1
15 | – | – | < 5.10 | – | C[C@@H]1CN(CCCn2c3ccccc3c3cc(N)ccc32)C[C@H](C)N1
16 | 6.11 | 5.86 | 6.37 | – | O=C(NCCCN1CCN(c2ccccc2)CC1)c1cccc2c1-c1ccccc1C2=O
17 | – | – | < 5.10 | – | C[C@@H]1CN(CCCN(c2ccccc2)c2ccccc2)C[C@H](C)N1
18 | – | – | 5.62 | – | c1ccc(N2CCN(CCCn3c4ccccc4c4ccccc43)CC2)cc1
19 | – | < 5.30 | – | […] | O=C(NCCCCN1CCN(c2cccc(Cl)c2Cl)CC1)c1ccc2c(c1)-c1ccccc1-2
20 | 5.59 | 6.46 | 6.96 | – | O=C(NCCCN1CCN(c2cccc(Cl)c2Cl)CC1)c1ccc2c(c1)Cc1ccccc1-2
21 | 8.30 | 6.28 | 7.55 | – | O=C(NCCCCCN1CCN(c2cccc(Cl)c2Cl)CC1)c1cccc2c1-c1ccccc1C2=O
22 | 6.38 | 5.94 | 7.62 | – | O=C(NCCCN1CCN(c2cccc(Cl)c2Cl)CC1)C1c2ccccc2-c2ccccc21

Continued, molecule first:

Row | SMILES | pKi [1] | pKi [2] | pKi [3] | pKi [4]
23 | Clc1cccc(C(OC2CC3CCC(C2)N3CCCc2ccccc2)c2ccccc2)c1 (stereo not given) | 7.23 | 6.65 | 7.14 | –
24 | O=C(NCCCN1CCN(c2cccc(Cl)c2Cl)CC1)c1cccc2c1Cc1ccccc1-2 | 5.77 | 6.49 | 6.77 | –
25 | Fc1ccc(C(OC2CC3CCC(C2)N3Cc2cc3ccccc3[nH]2)c2ccc(F)cc2)cc1 (stereo not given) | 6.66 | 6.76 | 7.27 | –
26 | O=C(NCCCCN1CCN(c2cccc(Cl)c2Cl)CC1)c1ccc2c(c1)-c1ccccc1C2 | 6.66 | < 5.30 | 8.85 | –
27 | Fc1ccc(C(OC2CC3CCC(C2)N3Cc2cccc3ccccc23)c2ccc(F)cc2)cc1 (stereo not given) | 6.42 | 6.92 | 6.95 | –
28 | Fc1ccc(C(OC2CC3CCC(C2)N3Cc2ccccc2)c2ccc(F)cc2)cc1 (stereo not given) | 6.88 | 6.19 | 7.20 | –
29 | Fc1ccc(C(O[C@H]2C[C@H]3CC[C@@H](C2)N3CCCCc2ccccc2)c2ccc(F)cc2)cc1 | 7.09 | 7.17 | 7.86 | –
30 | Fc1ccc(C(OC2CC3CCC(C2)N3Cc2ccc(Cl)c(Cl)c2)c2ccc(F)cc2)cc1 (stereo not given) | 6.20 | 6.46 | 6.56 | –
31 | O=C1c2ccccc2C(=O)N1CCCCCN1CCN(c2cccc(Cl)c2Cl)CC1 | 7.96 | 6.98 | 8.11 | –
32 | CN1[C@@H]2CC[C@H]1C[C@@H](OC(c1ccc(Cl)cc1)c1ccc(Cl)cc1)C2 | – | – | 6.66 | –
33 | CN1C2CCC1CC(OC(c1ccccc1)c1ccc(Cl)cc1)C2 (stereo not given) | 5.76 | 6.00 | 5.27 | –
34 | CN1C2CCC1CC(OC1c3ccccc3Cc3ccccc31)C2 (stereo not given) | 6.17 | 6.27 | 6.71 | –
35 | O=C(NCC1c2ccccc2-c2ccccc21)C1CCNCC1 | – | – | < 5.10 | –
36 | Fc1ccc(C(OCCN2C3CCC2CC(OC(c2ccc(F)cc2)c2ccc(F)cc2)C3)c2ccc(F)cc2)cc1 (stereo not given) | 6.03 | 6.06 | 6.67 | –
37 | C=CCN1C2CCC1CC(OC(c1ccc(F)cc1)c1ccc(F)cc1)C2 (stereo not given) | – | – | 6.89 | –
38 | O=C1c2ccccc2C(=O)N1CCCCN1CCN(c2cccc(Cl)c2Cl)CC1 | 6.92 | 6.43 | 8.39 | –
39 | CN1C2CCC1CC(OC(c1ccc(F)cc1)c1ccc(F)cc1)C2 (stereo not given) [DIFLUOROBENZTROPINE] | – | – | 6.84 | –
